# Test results taken from ChEMBL document CHEMBL1133660, “A potential melanoma tracer: synthesis, radiolabeling, and biodistribution in mice of a new nitridotechnetium bis(aminothiol) derivative pharmacomodulated by a N-(diethylaminoethyl)benzamide” (J Med Chem, 2000).
# What was measured:
# [1] = species: Mus musculus; assay: Tissue biodistribution of the syn isomer in the B16 murine melanoma tumor in mice at 1 hour; type: ADME, organism-based; conditions: in vivo
# Outline: (§1)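 Male C57BL/6 J1 co mice given 5 × 10^5 viable B16 melanoma cells subcutaneously; tumors palpable after 10 days. 0.74 MBq 99mTc-labeled complex injected iv via tail vein. n = 3 per time point; sacrifice by exsanguination at 5 min, 15 min, 1, 3, 6 and 24 h. Tissues weighed and γ-counted; results as % injected dose/gram of tissue.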
# [2] = species: Mus musculus; assay: Tissue biodistribution of the syn isomer in the B16 murine melanoma tumor in mice at 24 hours; type: ADME, organism-based; conditions: in vivo; outline: as §1
# [3] = species: Mus musculus; assay: Tissue biodistribution of the syn isomer in the B16 murine melanoma tumor in mice at 3 hours; type: ADME, organism-based; conditions: in vivo; outline: as §1
# [4] = species: Mus musculus; assay: Tissue biodistribution of the syn isomer in the B16 murine melanoma tumor in mice at 6 hours; type: ADME, organism-based; conditions: in vivo; outline: as §1
# [5] = Tumor / liver ratio observed after 3 hours of injection; type: ADME, tissue-based
# [6] = Tumor / liver ratio observed after 6 hours of injection; type: ADME
# [7] = Tumor / liver ratio observed after 1 hour of injection; type: ADME, tissue-based
# [8] = Tumor / liver ratio observed after 24 hours of injection; type: ADME, tissue-based
# [9] = (§2) Partition coefficient (logP); type: physicochemical; conditions: octanol/water
# Outline: (§3)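 Partition between octanol and pH 7.4 Tris buffer, reported as log P.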
# [10] = as §2; type: physicochemical; conditions: octanol/water; outline: as §3; remark: listed apart in the source
Compound,ID/g [1] [%],ID/g [2] [%],ID/g [3] [%],ID/g [4] [%],Tumor/liver ratio [5],Tumor/liver ratio [6],Tumor/liver ratio [7],Tumor/liver ratio [8],logP [9],logP [10]
CCN(CC)CCNC(=O)c1ccc([125I])cc1,6.75,0.79,3.85,3.53,1.05,3.71,1.12,4.94,–,–
(TcN-BAT)nitridotechnetium complex of bis(aminoethanethiol),0.75,0.04,0.2,0.11,0.1,0.1,0.18,0.06,–,–
CCN(CC)CCNC(=O)c1ccc(COCC(CNCC(C)(C)S)NCC(C)(C)S)cc1 (stereo not drawn),–,–,–,–,–,–,–,–,-0.3,-0.45
